ChEMBL document CHEMBL3792365, “Dioxol and dihydrodioxin analogs of 2- and 3-phenylacetonitriles as potent anti-cancer agents with nanomolar activity against a variety of human cancer cells” (2016)

Legend:
Format in all cases: functional
[1] = Growth inhibition of human HL-60(TB) cells at 10 uM after 48 hrs by sulforhodamine B assay; details: HL-60, 48 h, values are per cent of control
[2] = Growth inhibition of human UO31 cells after 48 hrs by sulforhodamine B assay; details: UO-31, 48 h
Procedure, shortened: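 Five-dose testing across the 60-line human tumour cell panel. GI50 is the drug concentration that gives a 50% reduction in net protein increase relative to control cells.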

M14 = test: Growth inhibition of human M14 cells after 48 hrs by sulforhodamine B assay; details: M14, 48 h
Procedure, shortened: (§1)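 Five-dose testing against a 60-line human tumor cell panel. GI50 is the drug concentration giving a 50% reduction in net protein increase relative to untreated control cells.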

NCI-H23 [3] = test: Growth inhibition of human NCI-H23 cells after 48 hrs by sulforhodamine B assay; details: NCI-H23, 48 h
Procedure, shortened: (§2)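 Five-dose concentration series run across a panel of 60 human tumour cell lines. GI50 is taken as the drug concentration giving a 50% reduction in net protein increase relative to untreated control cells.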

786-0 = test: Growth inhibition of human 786-0 cells after 48 hrs by sulforhodamine B assay; details: 786-0, 48 h; procedure, shortened: as §1
[4] = Growth inhibition of human PC3 cells after 48 hrs by sulforhodamine B assay; details: PC-3, 48 h; procedure, shortened: as §2
[5] = Growth inhibition of human UACC62 cells at 10 uM after 48 hrs by sulforhodamine B assay; details: UACC-62, 48 h, values are per cent of control
A498 = test: Growth inhibition of human A498 cells after 48 hrs by sulforhodamine B assay; details: A498, 48 h; procedure, shortened: as §1
[6] = Growth inhibition of human SW620 cells after 48 hrs by sulforhodamine B assay; details: SW-620, 48 h; procedure, shortened: as §2
[7] = Growth inhibition of human Hs 578T cells after 48 hrs by sulforhodamine B assay; procedure, shortened: as §1
[8] = Growth inhibition of human RPMI8226 cells after 48 hrs by sulforhodamine B assay; details: RPMI-8226, 48 h; procedure, shortened: as §2
[9] = Growth inhibition of human MOLT4 cells after 48 hrs by sulforhodamine B assay; details: MOLT-4, 48 h; procedure, shortened: as §2
[10] = Growth inhibition of human MOLT4 cells at 10 uM after 48 hrs by sulforhodamine B assay; details: MOLT-4, 48 h, values are per cent of control
Malme-3M = test: Growth inhibition of human MALME-3M cells at 10 uM after 48 hrs by sulforhodamine B assay; details: values are per cent of control
MDA-MB-435 = test: Growth inhibition of human MDA-MB-435 cells after 48 hrs by sulforhodamine B assay; details: MDA-MB-435, 48 h; procedure, shortened: as §1
MCF7 [11] = test: Growth inhibition of human MCF7 cells at 10 uM after 48 hrs by sulforhodamine B assay; details: MCF7, 48 h, values are per cent of control
[12] = Growth inhibition of human HCT15 cells at 10 uM after 48 hrs by sulforhodamine B assay; details: HCT-15, 48 h, values are per cent of control
KM12 = test: Growth inhibition of human KM12 cells after 48 hrs by sulforhodamine B assay; details: KM12, 48 h; procedure, shortened: as §1
[13] = Growth inhibition of human IGROV1 cells at 10 uM after 48 hrs by sulforhodamine B assay; details: IGROV-1, 48 h, values are per cent of control
MDA-MB-231 = test: Growth inhibition of human MDA-MB-231 cells after 48 hrs by sulforhodamine B assay; details: MDA-MB-231, 48 h; procedure, shortened: as §1
ACHN = test: Growth inhibition of human ACHN cells after 48 hrs by sulforhodamine B assay; procedure, shortened: as §1
[14] = Growth inhibition of human HCT116 cells after 48 hrs by sulforhodamine B assay; details: HCT-116, 48 h; procedure, shortened: as §1
NCI-H522 [15] = test: Growth inhibition of human NCI-H522 cells after 48 hrs by sulforhodamine B assay; details: NCI-H522, 48 h; procedure, shortened: as §2
[16] = Growth inhibition of human HOP92 cells at 10 uM after 48 hrs by sulforhodamine B assay; details: HOP-92, 48 h, values are per cent of control
[17] = Growth inhibition of human SNB19 cells after 48 hrs by sulforhodamine B assay; details: SNB-19, 48 h; procedure, shortened: as §2
T47D = test: Growth inhibition of human T47D cells at 10 uM after 48 hrs by sulforhodamine B assay; details: values are per cent of control
[18] = Growth inhibition of human HCC2998 cells at 10 uM after 48 hrs by sulforhodamine B assay; details: HCC 2998, 48 h, values are per cent of control
MCF7 [19] = test: Growth inhibition of human MCF7 cells after 48 hrs by sulforhodamine B assay; details: MCF7, 48 h; procedure, shortened: as §1
CCRF-CEM [20] = test: Growth inhibition of human CCRF-CEM cells at 10 uM after 48 hrs by sulforhodamine B assay; details: values are per cent of control
[21] = Growth inhibition of human IGROV1 cells after 48 hrs by sulforhodamine B assay; details: IGROV-1, 48 h; procedure, shortened: as §1
[22] = Growth inhibition of human PC3 cells at 10 uM after 48 hrs by sulforhodamine B assay; details: PC-3, 48 h, values are per cent of control
SR [23] = test: Growth inhibition of human SR cells at 10 uM after 48 hrs by sulforhodamine B assay; details: values are per cent of control
[24] = Growth inhibition of human RPMI8226 cells at 10 uM after 48 hrs by sulforhodamine B assay; details: RPMI-8226, 48 h, values are per cent of control
[25] = Growth inhibition of human OVCAR3 cells after 48 hrs by sulforhodamine B assay; details: OVCAR-3, 48 h; procedure, shortened: as §2
[26] = Growth inhibition of human Hs 578T cells at 10 uM after 48 hrs by sulforhodamine B assay; details: values are per cent of control
NCI-H23 [27] = test: Growth inhibition of human NCI-H23 cells at 10 uM after 48 hrs by sulforhodamine B assay; details: NCI-H23, 48 h, values are per cent of control
SR [28] = test: Growth inhibition of human SR cells after 48 hrs by sulforhodamine B assay; procedure, shortened: as §2
NCI-H522 [29] = test: Growth inhibition of human NCI-H522 cells at 10 uM after 48 hrs by sulforhodamine B assay; details: NCI-H522, 48 h, values are per cent of control
A549 = test: Growth inhibition of human A549/ATCC cells after 48 hrs by sulforhodamine B assay; details: A549, 48 h; procedure, shortened: as §1
CCRF-CEM [30] = test: Growth inhibition of human CCRF-CEM cells after 48 hrs by sulforhodamine B assay; procedure, shortened: as §1
MDA-MB-468 = test: Growth inhibition of human MDA-MB-468 cells after 48 hrs by sulforhodamine B assay; details: MDA-MB-468, 48 h; procedure, shortened: as §1
[31] = Growth inhibition of human UACC257 cells at 10 uM after 48 hrs by sulforhodamine B assay; details: UACC-257, 48 h, values are per cent of control
SK-MEL-5 = test: Growth inhibition of human SK-MEL-5 cells after 48 hrs by sulforhodamine B assay; details: SK-MEL-5, 48 h; procedure, shortened: as §2

COc1ccc(/C(C#N)=C/c2ccc3c(c2)OCCO3)cc1
growth, % of control at 10 µM [1]: 38%
GI50 [2]: > 100 µM
GI50 (M14): 3.87 µM
GI50 (NCI-H23 [3]): > 100 µM
GI50 (786-0): 35.8 µM
GI50 [4]: > 100 µM
growth, % of control at 10 µM [5]: 53.7%
GI50 (A498): > 100 µM
GI50 [6]: 3.93 µM
GI50 [7]: > 100 µM
GI50 [8]: > 100 µM
GI50 [9]: > 100 µM
growth, % of control at 10 µM [10]: 32.2%
growth, % of control at 10 µM (Malme-3M): 64.6%
GI50 (MDA-MB-435): 510 nM
growth, % of control at 10 µM (MCF7 [11]): 24.4%
growth, % of control at 10 µM [12]: 43.4%
GI50 (KM12): 4.26 µM
growth, % of control at 10 µM [13]: 71.3%
GI50 (MDA-MB-231): 69.3 µM
GI50 (ACHN): > 100 µM
GI50 [14]: 6.33 µM
GI50 (NCI-H522 [15]): > 100 µM
growth, % of control at 10 µM [16]: 89%
GI50 [17]: > 100 µM
growth, % of control at 10 µM (T47D): 40.4%
growth, % of control at 10 µM [18]: 55.7%
GI50 (MCF7 [19]): 3.01 µM
growth, % of control at 10 µM (CCRF-CEM [20]): 58.7%
GI50 [21]: > 100 µM
growth, % of control at 10 µM [22]: 70.9%
growth, % of control at 10 µM (SR [23]): -1.3%
growth, % of control at 10 µM [24]: 80.8%
GI50 [25]: 37.1 µM
growth, % of control at 10 µM [26]: 79.6%
growth, % of control at 10 µM (NCI-H23 [27]): 78.3%
GI50 (SR [28]): 2760 nM
growth, % of control at 10 µM (NCI-H522 [29]): 39.3%
GI50 (A549): 21.7 µM
GI50 (CCRF-CEM [30]): > 100 µM
GI50 (MDA-MB-468): 4.29 µM
growth, % of control at 10 µM [31]: 76.7%
GI50 (SK-MEL-5): 3.54 µM
